# Legend:
# [1] = molecular target: T1, Cytochrome P450 2C19 (Homo sapiens, UniProt P33261); assay: Activity of human CYP2C19 expressed in microsomes isolated from baculovirus infected insect cell assessed as enzyme-mediated compound formation treated with [14C]-rivoglitazone at 20 uM after 2 hrs by radio-HPLC/LC-MS/MS analysis in presence of NADPH-generating system; assay type: ADME
# How it was run: (§1)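 Baculovirus/insect-cell microsomes expressing single human CYPs, 1 mg/ml protein, with 50 mM potassium phosphate (pH 7.4) or 100 mM Tris-HCl (pH 7.5). NADPH-generating system: 2 mM NADP⁺, 20 mM glucose 6-phosphate, 2 units/ml G6PDH, 10 mM MgCl₂. [¹⁴C]rivoglitazone at 20 μM, 2 h at 37°C with shaking. Control used insect-cell control supersomes. Stopped with acetonitrile; supernatant concentrated under nitrogen; metabolites analysed by radio-HPLC, LC-MS and LC-MS/MS.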
# [2] = molecular target: Cytochrome P450 3A4 (Homo sapiens, UniProt P08684); assay: Activity of human CYP3A4 expressed in microsomes isolated from baculovirus infected insect cell assessed as enzyme-mediated compound formation treated with [14C]-rivoglitazone at 20 uM after 2 hrs by radio-HPLC/LC-MS/MS analysis in presence of NADPH-generating system; assay type: ADME
# How it was run: (§2)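 Baculovirus-insect-cell microsomes expressing the human CYP (1 mg/ml protein) were incubated with [14C]rivoglitazone (20 μM) in 50 mM potassium phosphate (pH 7.4) or 100 mM Tris-HCl (pH 7.5) with an NADPH-generating system (2 mM NADP+, 20 mM glucose 6-phosphate, 2 units/ml G6PDH, 10 mM MgCl2) for 2 h at 37°C. Insect-cell control supersomes served as the control. Reactions were stopped with acetonitrile, and the concentrated supernatants were analysed by radio-HPLC, LC-MS and LC-MS/MS.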
# [3] = tested on: Hepatocyte; assay: Drug level in human hepatocytes treated with [14C]-rivoglitazone at 30 uM after 3 hrs by radio-HPLC/LC-MS/MS analysis in presence of UDPGA, UDPGA/SAM and NADPH-generating system; assay type: ADME, cell-based
# [4] = Drug metabolism in human hepatocytes assessed as formation of 5-(4-((6-hydroxy-1-methyl-1H-benzo[d]imidazol-2-yl)methoxy)benzyl)thiazolidine-2,4-dione at 30 uM after 3 hrs by radio-HPLC/LC-MS/MS analysis in presence of NADPH-generating system and NADPH-generating system/SAM; assay type: ADME, cell-based, Hepatocyte
# [5] = Drug metabolism in monkey hepatocytes assessed as formation of (2S,3S,4S,5R,6R)-3,4,5-trihydroxy-6-(5-(4-((6-methoxy-1-methyl-1H-benzo[d]imidazol-2-yl)methoxy)benzyl)-2,4-dioxothiazolidin-3-yl)tetrahydro-2H-pyran-2-carboxylic acid at 30 uM after 3 hrs by radio-HPLC/LC-MS/MS analysis in presence of UDPGA and UDPGA/SAM; details: cynomolgus monkey
# [6] = tested on: Plasma; assay: Drug metabolism in po dosed monkey plasma assessed as formation of 5-(4-((6-methoxy-1H-benzo[d]imidazol-2-yl)methoxy)benzyl)thiazolidine-2,4-dione; assay type: ADME, organism-based, Macaca mulatta; details: rhesus monkey, in vivo
# [7] = tested on: Liver microsome; assay: Drug metabolism in human liver microsomes assessed as formation of 3-(4-((6-methoxy-1-methyl-1H-benzo[d]imidazol-2-yl)methoxy)phenyl)-2-(methylthio)propanoic acid at 20 uM after 2 to 4 hrs by radio-HPLC/LC-MS/MS analysis in presence of NADPH-generating system/SAM and UDPGA/SAM; assay type: ADME
# [8] = molecular target: T2, UDP-glucuronosyltransferase 2B4 (Homo sapiens, UniProt P06133); assay: Activity of human UGT2B4 expressed in microsomes isolated from baculovirus infected insect cell assessed as enzyme-mediated (2S,3S,4S,5R,6R)-6-((1-carboxy-2-(4-((6-methoxy-1-methyl-1H-benzo[d]imidazol-2-yl)methoxy)phenyl)ethylthio)carbonylamino)-3,4,5-trihydroxytetrahydro-2H-pyran-2-carboxylic acid formation at 20 uM after 4 hrs by radio-HPLC/LC-MS/MS analysis in presence of UDPGA; assay type: ADME
# T2 sequence (P06133 whole entry): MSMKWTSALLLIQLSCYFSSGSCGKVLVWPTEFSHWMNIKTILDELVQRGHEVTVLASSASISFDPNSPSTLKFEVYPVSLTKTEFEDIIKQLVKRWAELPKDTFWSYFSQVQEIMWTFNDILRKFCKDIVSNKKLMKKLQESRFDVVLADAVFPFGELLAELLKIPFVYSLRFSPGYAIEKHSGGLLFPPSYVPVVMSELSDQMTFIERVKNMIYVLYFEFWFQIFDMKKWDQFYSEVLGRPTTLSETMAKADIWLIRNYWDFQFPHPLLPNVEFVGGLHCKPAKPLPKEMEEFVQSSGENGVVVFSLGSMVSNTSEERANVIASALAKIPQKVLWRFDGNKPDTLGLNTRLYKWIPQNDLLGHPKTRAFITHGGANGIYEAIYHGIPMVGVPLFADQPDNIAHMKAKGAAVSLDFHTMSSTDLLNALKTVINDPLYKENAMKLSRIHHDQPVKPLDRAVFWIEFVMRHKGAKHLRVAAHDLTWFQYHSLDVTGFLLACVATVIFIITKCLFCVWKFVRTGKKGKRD
# [9] = molecular target: T1, Cytochrome P450 2C19; assay: Activity of human CYP2C19 expressed in microsomes isolated from baculovirus infected insect cell assessed as enzyme-mediated 3-(4-((6-methoxy-1-methyl-1H-benzo[d]imidazol-2-yl)methoxy)phenyl)-2-(methylsulfinyl)propanamide formation at 20 uM after 2 hrs by radio-HPLC/LC-MS/MS analysis in presence of NADPH-generating system/SAM; assay type: ADME
# [10] = Drug metabolism in rat hepatocytes assessed as formation of 3-(4-((6-methoxy-1-methyl-1H-benzo[d]imidazol-2-yl)methoxy)phenyl)-2-(methylthio)propanoic acid at 30 uM after 3 hrs by radio-HPLC/LC-MS/MS analysis in presence of NADPH-generating system/SAM and UDPGA/SAM; assay type: ADME, cell-based, Hepatocyte
# [11] = molecular target: T3, Cytochrome P450 2C9 (Homo sapiens, UniProt P11712); assay: Activity of human CYP2C9 expressed in microsomes isolated from baculovirus infected insect cell assessed as enzyme-mediated 3-(4-((6-methoxy-1-methyl-1H-benzo[d]imidazol-2-yl)methoxy)phenyl)-2-(methylsulfonyl)propanamide formation at 20 uM after 2 hrs by radio-HPLC/LC-MS/MS analysis in presence of NADPH-generating system/SAM; assay type: ADME
# [12] = Drug metabolism in monkey hepatocytes assessed as formation of 3-(4-((6-methoxy-1-methyl-1H-benzo[d]imidazol-2-yl)methoxy)phenyl)-2-(methylsulfonyl)propanamide at 30 uM after 3 hrs by radio-HPLC/LC-MS/MS analysis in presence of NADPH-generating system/SAM; details: cynomolgus monkey
# [13] = molecular target: T3, Cytochrome P450 2C9; assay: Activity of human CYP2C9 expressed in microsomes isolated from baculovirus infected insect cell assessed as enzyme-mediated 2-mercapto-3-(4-((6-methoxy-1-methyl-1H-benzo[d]imidazol-2-yl)methoxy)phenyl)propanoic acid formation at 20 uM after 2 hrs by radio-HPLC/LC-MS/MS analysis in presence of NADPH-generating system; assay type: ADME; how it was run: as §2
# [14] = tested on: Liver microsome; assay: Drug metabolism in human liver microsomes assessed as formation of (2S,3S,4S,5R,6R)-3,4,5-trihydroxy-6-(5-(4-((6-methoxy-1-methyl-1H-benzo[d]imidazol-2-yl)methoxy)benzyl)-2,4-dioxothiazolidin-3-yl)tetrahydro-2H-pyran-2-carboxylic acid at 20 uM after 4 hrs by radio-HPLC/LC-MS/MS analysis in presence of UDPGA and UDPGA/SAM; assay type: ADME
# [15] = molecular target: T1, Cytochrome P450 2C19; assay: Activity of human CYP2C19 expressed in microsomes isolated from baculovirus infected insect cell assessed as enzyme-mediated 2-amino-3-((1-carboxy-2-(4-((6-methoxy-1-methyl-1H-benzo[d]imidazol-2-yl)methoxy)phenyl)ethyl)disulfanyl)propanoic acid formation at 20 uM after 2 hrs by radio-HPLC/LC-MS/MS analysis; assay type: ADME; how it was run: as §1
# [16] = Drug metabolism in monkey hepatocytes assessed as formation of 2-mercapto-3-(4-((6-methoxy-1-methyl-1H-benzo[d]imidazol-2-yl)methoxy)phenyl)propanamide at 30 uM after 3 hrs by radio-HPLC/LC-MS/MS analysis in presence of NADPH-generating system and NADPH-generating system/SAM; details: cynomolgus monkey
# T1 sequence (P33261 whole entry): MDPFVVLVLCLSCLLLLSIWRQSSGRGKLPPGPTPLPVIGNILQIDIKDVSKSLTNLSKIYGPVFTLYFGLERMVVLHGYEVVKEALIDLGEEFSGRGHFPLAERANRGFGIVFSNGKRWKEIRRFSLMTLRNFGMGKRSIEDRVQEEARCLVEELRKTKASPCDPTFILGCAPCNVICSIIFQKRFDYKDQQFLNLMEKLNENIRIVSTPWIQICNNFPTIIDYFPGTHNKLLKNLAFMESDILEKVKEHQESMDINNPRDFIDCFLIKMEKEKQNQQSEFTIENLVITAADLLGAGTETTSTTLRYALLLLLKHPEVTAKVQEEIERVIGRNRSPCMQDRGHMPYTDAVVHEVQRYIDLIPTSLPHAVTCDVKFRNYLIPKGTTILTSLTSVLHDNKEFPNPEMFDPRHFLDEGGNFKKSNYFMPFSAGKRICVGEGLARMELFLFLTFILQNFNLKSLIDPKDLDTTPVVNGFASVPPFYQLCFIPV
# T3 sequence (P11712 whole entry): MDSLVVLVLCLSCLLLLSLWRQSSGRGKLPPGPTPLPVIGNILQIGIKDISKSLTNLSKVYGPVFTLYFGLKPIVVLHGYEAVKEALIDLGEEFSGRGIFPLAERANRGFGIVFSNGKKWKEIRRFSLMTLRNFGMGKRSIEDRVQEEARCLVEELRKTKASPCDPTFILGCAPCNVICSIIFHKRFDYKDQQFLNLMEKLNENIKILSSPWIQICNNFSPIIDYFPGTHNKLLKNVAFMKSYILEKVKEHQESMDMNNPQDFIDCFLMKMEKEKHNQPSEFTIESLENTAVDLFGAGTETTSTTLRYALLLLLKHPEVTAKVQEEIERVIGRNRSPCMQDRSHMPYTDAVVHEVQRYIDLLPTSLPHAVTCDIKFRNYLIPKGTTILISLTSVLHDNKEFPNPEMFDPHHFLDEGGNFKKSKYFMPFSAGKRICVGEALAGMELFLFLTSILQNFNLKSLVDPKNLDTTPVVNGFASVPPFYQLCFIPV
# Sequence of Cytochrome P450 3A4 (P08684 whole entry): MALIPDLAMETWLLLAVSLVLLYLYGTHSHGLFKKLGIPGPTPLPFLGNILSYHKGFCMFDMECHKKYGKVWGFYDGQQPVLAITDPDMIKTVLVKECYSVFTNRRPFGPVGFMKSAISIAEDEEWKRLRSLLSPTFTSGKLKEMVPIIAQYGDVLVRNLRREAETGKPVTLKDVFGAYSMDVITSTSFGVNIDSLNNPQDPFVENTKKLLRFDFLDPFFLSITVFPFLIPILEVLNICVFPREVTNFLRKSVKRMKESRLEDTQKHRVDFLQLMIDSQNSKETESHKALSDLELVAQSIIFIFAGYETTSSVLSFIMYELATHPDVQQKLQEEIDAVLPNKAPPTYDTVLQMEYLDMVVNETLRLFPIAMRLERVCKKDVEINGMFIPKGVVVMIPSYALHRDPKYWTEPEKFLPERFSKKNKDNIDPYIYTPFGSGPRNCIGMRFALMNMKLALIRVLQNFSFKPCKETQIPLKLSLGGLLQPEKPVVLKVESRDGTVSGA
Drug metabolism [1],Drug metabolism [2],Drug metabolism [3],Drug metabolism [4],Drug metabolism [5],Drug metabolism [6],Drug metabolism [7],Drug metabolism [8],Drug metabolism [9],Drug metabolism [10],Drug metabolism [11],Drug metabolism [12],Drug metabolism [13],Drug metabolism [14],Drug metabolism [15],Drug metabolism [16],Compound
metabolite_detected,metabolite_detected,metabolite_not_detected,,,,,,,,,,,,,,COc1ccc2nc(COc3ccc(CC(S)C(=O)O)cc3)n(C)c2c1 (stereo unspecified)
,,,metabolite_detected,metabolite_detected,metabolite_detected,metabolite_detected,metabolite_not_detected,metabolite_not_detected,metabolite_not_detected,metabolite_not_detected,metabolite_not_detected,metabolite_detected,metabolite_detected,metabolite_not_detected,metabolite_not_detected,COc1ccc2nc(COc3ccc(C[14CH]4SC(=O)NC4=O)cc3)n(C)c2c1.Cl (racemic)
